ChEMBL document CHEMBL4725242, “Discovery of GS-9688 (Selgantolimod) as a Potent and Selective Oral Toll-Like Receptor 8 Agonist for the Treatment of Chronic Hepatitis B” (J Med Chem, 2020)
Active and inactive are the calls of the source.

Columns and labels:
[1] = Dissociation constant, pKa of the compound; type: physicochemical
Homo sapiens = species: Homo sapiens; experiment: Selectivity ratio of EC50 for TLR7 in human cryopreserved PBMC assessed as induction of IFNalpha production to EC50 for TLR8 in human cryopreserved PBMC assessed as induction of IL-12p40 production
In short: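 Cryopreserved healthy-donor human PBMC, recovered 2 h at 37°C/5% CO2, then 100k cells/well in RPMI/10% FBS exposed 24 h at 37°C to a 10-point half-log dilution series (0.5% final DMSO). Supernatant IFNα-2a quantified by MSD electrochemiluminescence immunoassay. Normalized to 10 µM GS-9620 positive and DMSO negative controls; EC50 from 4-parameter logistic fit. For the ratio, divided by the IL-12p40 EC50 from the same PBMC screen.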

[2] = Cytotoxicity against human MT4 cells assessed as reduction in cell viability measured after 4 to 5 days by celltiter-glo assay; type: cell-based; details: time 4-5 day
[3] = Selectivity index, ratio of CC50 for human MT4 cells to EC50 for TLR8 in human cryopreserved PBMC assessed as induction of IL-12p40 production
[4] = Immunomodulatory activity in human primary hepatocytes infected with HBV assessed as stimulation of CD8+T cell response to virus by measuring decrease in HBV DNA production treated with media from PBMC stimulated with 10 nM compound for 10 days relative to control; type: functional; set-up: scale not given: the % may be the effect or the level left; details: time 10 day
[5] = Clearance in rat hepatic microsomes at 2 uM measured up to 60 mins in presence of NADPH generating system by LC-MS/MS analysis; type: ADME, Microsome; details: liver microsomes
[6] = Clearance in dog hepatic microsomes at 2 uM measured up to 60 mins in presence of NADPH generating system by LC-MS/MS analysis; type: ADME, Canis lupus familiaris, Microsome; details: liver microsomes
[7] = Clearance in cynomolgus monkey hepatic microsomes at 2 uM measured up to 60 mins in presence of NADPH generating system by LC-MS/MS analysis; type: ADME, Macaca fascicularis, Microsome; details: liver microsomes
[8] = Clearance in human hepatic microsomes at 2 uM measured up to 60 mins in presence of NADPH generating system by LC-MS/MS analysis; type: ADME, Microsome; details: liver microsomes
[9] = Drug metabolism in human hepatocytes assessed as hydroxyl oxidation to the acid; type: ADME, cell-based, Hepatocyte
[10] = Volume of distribution at steady state in Sprague-Dawley rat at 1 mg/kg, iv administered as 30 mins infusion by HPLC-MS analysis; type: ADME, organism-based; details: in vivo, read-out: Vdss
In short: (§1)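 30-min intravenous infusion: Sprague Dawley rats 1 mg/kg, beagle dogs 0.25 mg/kg, cynomolgus monkeys 0.1 mg/kg; n = 3 per species, reported as mean ± SD.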

[11] = Half life in Sprague-Dawley rat at 1 mg/kg, iv administered as 30 mins infusion by HPLC-MS analysis; type: ADME, organism-based; details: in vivo; in short: as §1
[12] = Volume of distribution at steady state in Beagle dog at 0.25 mg/kg, iv administered as 30 mins infusion by HPLC-MS analysis; type: ADME, organism-based, Canis lupus familiaris; details: in vivo, read-out: Vdss; in short: as §1
[13] = AUC (infinity) in Beagle dog at 0.5 mg/kg, po administered via gavage by HPLC-MS analysis; type: ADME, organism-based, Canis lupus familiaris; set-up: route oral, time infinity, dose 0.5 mg/kg; details: in vivo
In short: (§2)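 Oral dosing in 2% ethanol/40% PEG 300/58% 0.01N HCl: Sprague Dawley rats 5 mg/kg, beagle dogs 0.5 mg/kg, cynomolgus monkeys 3 mg/kg.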

[14] = Oral bioavailability in Beagle dog at 0.5 mg/kg administered via gavage by HPLC-MS analysis; type: ADME, organism-based, Canis lupus familiaris; details: in vivo; in short: as §2
[15] = AUC (infinity) in cynomolgus monkey at 3 mg/kg, po administered via gavage by HPLC-MS analysis; type: ADME, organism-based, Macaca fascicularis; set-up: route oral, time infinity, dose 3 mg/kg; details: in vivo; in short: as §2
[16] = Oral bioavailability in cynomolgus monkey at 3 mg/kg administered via gavage by HPLC-MS analysis; type: ADME, organism-based, Macaca fascicularis; details: in vivo; in short: as §2
[17] = Drug excretion in bile duct-cannulated Sprague-Dawley rat urine; type: ADME; details: in vivo
[18] = target: Toll-like receptor 2 (Homo sapiens) (UniProt O60603); experiment: Agonist activity at human TLR2 expressed in HEK293 cells assessed as increase in NF-kappaB activation up to 10 uM incubated for 24 hrs by quanti-blue SEAP reporter gene assay; type: cell-based; details: dose microM <=10, time 24.0 hrs
In short: (§3)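 HEK293 cells stably expressing individual human TLRs or other innate immune receptors, used as reporter gene assays. Minimum effective concentration defined as the level giving a 3-fold rise over background.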

[19] = target: Nucleotide-binding oligomerization domain-containing protein 2 (Homo sapiens) (UniProt Q9HC29); experiment: Agonist activity at human NOD2 expressed in HEK293 cells assessed as increase in NF-kappaB activation up to 10 uM incubated for 24 hrs by quanti-blue SEAP reporter gene assay; type: cell-based; details: dose microM <=10, time 24.0 hrs; in short: as §3
[20] = target: T1, C-type lectin domain family 7 member A (Homo sapiens) (UniProt Q9BXN2); experiment: Agonist activity at human Dectin1b expressed in HEK293 cells assessed as increase in NF-kappaB activation up to 10 uM incubated for 24 hrs by quanti-blue SEAP reporter gene assay; type: cell-based; details: dose microM <=10, time 24.0 hrs; in short: as §3
T1 sequence (whole entry): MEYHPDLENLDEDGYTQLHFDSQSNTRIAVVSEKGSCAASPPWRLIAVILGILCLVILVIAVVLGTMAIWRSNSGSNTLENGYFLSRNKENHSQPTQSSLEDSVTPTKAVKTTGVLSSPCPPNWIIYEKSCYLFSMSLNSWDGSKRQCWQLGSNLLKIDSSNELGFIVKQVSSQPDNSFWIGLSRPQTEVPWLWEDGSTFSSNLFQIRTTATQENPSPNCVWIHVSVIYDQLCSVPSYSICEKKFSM

[21] = target: T2, C-type lectin domain family 4 member E (Homo sapiens) (UniProt Q9ULY5); experiment: Agonist activity at human Mincle receptor up to 10 uM; details: dose microM <=10
T2 sequence (whole entry): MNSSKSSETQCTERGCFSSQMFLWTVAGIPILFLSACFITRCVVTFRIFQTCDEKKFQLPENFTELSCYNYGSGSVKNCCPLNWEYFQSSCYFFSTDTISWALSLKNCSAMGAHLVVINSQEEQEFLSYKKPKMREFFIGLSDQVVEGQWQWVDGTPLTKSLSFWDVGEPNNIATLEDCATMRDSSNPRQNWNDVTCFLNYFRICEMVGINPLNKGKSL

[22] = Immunomodulatory activity in human primary hepatocytes infected with HBV assessed as stimulation of CD8+T cell response to virus by measuring decrease in HBV RNA production treated with media from PBMC stimulated with 10 nM compound for 10 days by PCR analysis relative to control; type: functional; set-up: scale not given: the % may be the effect or the level left; details: time 10 day
[23] = Immunomodulatory activity in human primary hepatocytes infected with HBV assessed as stimulation of CD8+T cell response to virus by measuring decrease in HBeAg production treated with media from PBMC stimulated with 10 nM compound for 10 days relative to control; type: functional; set-up: scale not given: the % may be the effect or the level left; details: time 10 day
Hepatitis B virus = experiment: Antiviral activity against HBV infected in human primary hepatocytes; type: functional, organism-based; details: Primary hepatocyte
PBMC = experiment: Immunomodulatory activity in human primary hepatocytes infected with HBV assessed as stimulation of CD8+T cell response to virus by measuring degradation of cccDNA treated with media from PBMC stimulated with 10 nM compound for 10 days; type: functional, cell-based; details: time 10.0 day
[24] = system: Probable ATP-dependent RNA helicase DDX58 (Homo sapiens); experiment: Agonist activity at human RIG1 expressed in HEK293 cells assessed as induction of IFN-inducible ISG54 promoter activity up to 10 uM after overnight incubation by secreted lucia luciferase reporter gene assay; details: dose microM <=10

Nucleotide-binding oligomerization domain-containing protein 2 (Homo sapiens), sequence (Q9HC29 whole entry, the tested form may be a part): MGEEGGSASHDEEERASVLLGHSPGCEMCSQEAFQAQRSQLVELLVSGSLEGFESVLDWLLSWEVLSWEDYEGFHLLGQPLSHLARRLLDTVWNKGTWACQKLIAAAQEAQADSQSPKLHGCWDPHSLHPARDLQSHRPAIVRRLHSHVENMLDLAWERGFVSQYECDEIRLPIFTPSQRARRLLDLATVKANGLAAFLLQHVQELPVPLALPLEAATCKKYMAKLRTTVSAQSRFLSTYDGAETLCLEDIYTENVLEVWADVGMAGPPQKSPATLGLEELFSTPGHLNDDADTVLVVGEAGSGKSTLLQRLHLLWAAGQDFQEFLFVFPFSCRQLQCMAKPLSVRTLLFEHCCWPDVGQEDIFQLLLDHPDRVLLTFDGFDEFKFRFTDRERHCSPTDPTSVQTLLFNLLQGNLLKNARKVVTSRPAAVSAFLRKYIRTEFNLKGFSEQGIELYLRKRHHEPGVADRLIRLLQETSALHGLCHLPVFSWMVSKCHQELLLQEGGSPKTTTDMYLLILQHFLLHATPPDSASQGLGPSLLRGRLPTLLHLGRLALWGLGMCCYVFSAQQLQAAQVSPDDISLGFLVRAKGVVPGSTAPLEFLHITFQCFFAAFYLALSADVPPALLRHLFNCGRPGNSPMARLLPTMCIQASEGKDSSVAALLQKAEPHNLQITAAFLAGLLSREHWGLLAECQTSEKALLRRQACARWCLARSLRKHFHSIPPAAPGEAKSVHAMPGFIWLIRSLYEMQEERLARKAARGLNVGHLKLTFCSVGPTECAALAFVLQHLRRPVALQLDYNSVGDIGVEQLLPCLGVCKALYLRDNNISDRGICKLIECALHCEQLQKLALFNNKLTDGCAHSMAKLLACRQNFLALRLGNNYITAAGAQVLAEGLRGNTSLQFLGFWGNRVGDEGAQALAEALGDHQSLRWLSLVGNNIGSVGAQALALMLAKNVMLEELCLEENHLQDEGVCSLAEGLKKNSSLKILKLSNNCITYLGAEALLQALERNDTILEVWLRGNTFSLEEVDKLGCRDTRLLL
Toll-like receptor 2 (Homo sapiens), sequence (O60603 whole entry): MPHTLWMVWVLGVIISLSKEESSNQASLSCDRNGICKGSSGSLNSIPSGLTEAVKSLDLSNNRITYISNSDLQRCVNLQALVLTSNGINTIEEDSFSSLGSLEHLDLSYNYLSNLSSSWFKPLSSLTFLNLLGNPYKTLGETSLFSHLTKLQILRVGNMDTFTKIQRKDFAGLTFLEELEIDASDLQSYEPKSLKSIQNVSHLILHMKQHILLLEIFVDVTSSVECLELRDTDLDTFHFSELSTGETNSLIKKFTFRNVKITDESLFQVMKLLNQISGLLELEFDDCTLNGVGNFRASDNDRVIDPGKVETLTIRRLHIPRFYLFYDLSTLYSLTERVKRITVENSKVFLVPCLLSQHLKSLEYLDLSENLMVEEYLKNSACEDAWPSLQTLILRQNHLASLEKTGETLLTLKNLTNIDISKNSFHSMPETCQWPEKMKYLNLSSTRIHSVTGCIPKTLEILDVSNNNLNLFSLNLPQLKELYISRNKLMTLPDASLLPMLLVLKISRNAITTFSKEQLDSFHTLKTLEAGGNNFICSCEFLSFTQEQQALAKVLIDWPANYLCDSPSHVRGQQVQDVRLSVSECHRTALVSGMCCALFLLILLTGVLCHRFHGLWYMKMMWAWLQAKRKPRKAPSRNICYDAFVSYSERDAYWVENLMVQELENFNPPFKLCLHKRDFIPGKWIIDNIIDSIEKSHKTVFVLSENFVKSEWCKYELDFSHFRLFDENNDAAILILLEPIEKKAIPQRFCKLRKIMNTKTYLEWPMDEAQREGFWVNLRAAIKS

In the case of `CCCC[C@](C)(CO)Nc1nc(N)nc2cc(F)cnc12` [SELGANTOLIMOD], the pKa [1] is reported as 6.3, the Ratio EC50 (Homo sapiens) is reported as > 185 and the CC50 [2] is reported as 17 µM. The “Ratio CC50/EC50” value [3] was 77, the Activity [4] was >50% and the CLhep predicted at 2 µM [5] was 50 mL/min/kg. It also gave a CLhep predicted at 2 µM [6] of 28.3 mL/min/kg, a CLhep predicted at 2 µM [7] of 25 mL/min/kg and a CLhep predicted at 2 µM [8] of 16.7 mL/min/kg. For the same molecule, the Drug metabolism [9] was “Metabolite_Detected”, the Vd [10] was 1.1 L/kg and the half-life [11] was 1.45 h. For the same molecule, the Vd [12] was 1.01 L/kg, the AUC(0-inf) [13] was 11.8 nM·h and the bioavailability [14] was 0.8%. For the same molecule, the AUC(0-inf) [15] was 4.7 nM·h, the bioavailability [16] was 0.3% and the Drug excretion [17] was “Active”. For the same molecule, the Activity [18] was “inactive”, the Activity [19] was “inactive” and the Activity [20] was “inactive”. The Activity [21] was “inactive”, the Activity [22] was >50% and the Activity [23] was >50%. The Activity (Hepatitis B virus) was “inactive”, the Activity (PBMC) was “inactive” and the Activity [24] was “inactive”.
